The results in this text go back to ChEMBL document CHEMBL1275285, “Synthesis, antimicrobial and anti-inflammatory activities of novel 5-(1-adamantyl)-1,3,4-thiadiazole derivatives” (2010).

Values after ≈ are worked out from the molar mass of the structure shown. Active and inactive are the calls of the source.

What all share (type): functional
Assay [1] has as its system Pseudomonas aeruginosa. Put plainly: Antimicrobial activity against Pseudomonas aeruginosa IFO 3448 at 200 ug/8 mm disk after 24 hrs by agar disk diffusion method. Summed up:
(§1)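 Agar disc diffusion on Mueller-Hinton agar: 8 mm filter paper discs moistened with compound in DMSO (200 per disc) placed on plates pre-inoculated with each organism; incubated at 37 °C; growth inhibition zone diameter read after 24 h for bacteria, 48 h for C. albicans.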
For orientation: Agar diffusion results depend on both activity and mobility in agar.

Assay [2] concerns Candida albicans. Put plainly: Antimicrobial activity against Candida albicans IFO 0583 at 200 ug/8 mm disk after 48 hrs by agar disk diffusion method. Summed up:
as §1

In assay [3] the test system is Bacillus subtilis. Put plainly: Antimicrobial activity against Bacillus subtilis IFO 3007 at 200 ug/8 mm disk after 24 hrs by agar disk diffusion method. Summed up:
as §1

In assay [4] the test system is Micrococcus luteus. Put plainly: Antimicrobial activity against Micrococcus luteus IFO 3232 at 200 ug/8 mm disk after 24 hrs by agar disk diffusion method. Put shortly: as §1
For assay [5], the system named is Escherichia coli. Briefly: Antimicrobial activity against Escherichia coli IFO 3301 at 200 ug/8 mm disk after 24 hrs by agar disk diffusion method. Summed up:
as §1

The test system of assay [6] is Staphylococcus aureus. Briefly: Antimicrobial activity against Staphylococcus aureus IFO 3060 at 200 ug/8 mm disk after 24 hrs by agar disk diffusion method. Summed up: as §1
Assay [7] concerns Rattus norvegicus. Put plainly: Antiinflammatory activity in Sprague-Dawley rat assessed as inhibition of carrageenan-induced paw edema at 20 mg/kg, ip administered 1 hrs before carrageenan challenge relative to untreated control. Particulars: route intraperitoneal.
The subject of assay [8] is Rattus norvegicus. Briefly: Antiinflammatory activity in Sprague-Dawley rat assessed as inhibition of carrageenan-induced paw edema at 40 mg/kg, ip administered 1 hrs before carrageenan challenge relative to untreated control. Particulars: route intraperitoneal.
In assay [9] the test system is Bacillus subtilis. Put plainly: Antimicrobial activity against Bacillus subtilis IFO 3007 after 24 hrs. Summed up:
(§2)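 MIC by two-fold serial dilution in wells inoculated with 10^6 CFU/mL of each organism; incubated at 36 °C for 24 h (bacteria); MIC taken as lowest concentration giving no visible growth by unaided eye.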

Assay [10] deals with Bacillus subtilis. Put plainly: Antimicrobial activity against Bacillus subtilis IFO 3007 at 100 ug/8 mm disk after 24 hrs by agar disk diffusion method. Put shortly: (§3)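 Agar disc diffusion on Mueller-Hinton agar. Sterile 8 mm filter-paper discs were moistened with the agent dissolved in DMSO and placed on plates already inoculated with the organism. Plates were incubated at 37 °C, and growth-inhibition zone diameters were measured after 24 h.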

Assay [11] relates to Micrococcus luteus. Put plainly: Antimicrobial activity against Micrococcus luteus IFO 3232 at 100 ug/8 mm disk after 24 hrs by agar disk diffusion method. Summed up:
as §3

Assay [12] has as its system Micrococcus luteus. Briefly: Antimicrobial activity against Micrococcus luteus IFO 3232 after 24 hrs. Summed up: (§4)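 MIC by two-fold serial dilution in wells, inoculated with microbial suspensions at 10^6 CFU/mL. Incubation was at 36 °C for 24 h (bacteria) or 48 h (C. albicans). MIC was the lowest concentration fully inhibiting visible growth, read by unaided eye.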

Assay [13] relates to Staphylococcus aureus. Briefly: Antimicrobial activity against Staphylococcus aureus IFO 3060 at 100 ug/8 mm disk after 24 hrs by agar disk diffusion method. Put shortly: as §3
In assay [14] the test system is Pseudomonas aeruginosa. Briefly: Antimicrobial activity against Pseudomonas aeruginosa IFO 3448 after 24 hrs. Summed up:
as §2

Assay [15] concerns Pseudomonas aeruginosa. Briefly: Antimicrobial activity against Pseudomonas aeruginosa IFO 3448 at 100 ug/8 mm disk after 24 hrs by agar disk diffusion method. Summed up:
as §3

Assay [16] relates to Escherichia coli. Put plainly: Antimicrobial activity against Escherichia coli IFO 3301 at 100 ug/8 mm disk after 24 hrs by agar disk diffusion method. Summed up: as §3
Assay [17] concerns Staphylococcus aureus. Put plainly: Antimicrobial activity against Staphylococcus aureus IFO 3060 after 24 hrs. Summed up: as §4
Assay [18] deals with Rattus norvegicus. Briefly: Antiinflammatory activity in Sprague-Dawley rat assessed as inhibition of carrageenan-induced paw edema at 5 mg/kg, ip administered 1 hrs before carrageenan challenge relative to untreated control. Particulars: route intraperitoneal.
Assay [19] concerns Candida albicans. Put plainly: Antimicrobial activity against Candida albicans IFO 0583 at 100 ug/8 mm disk after 48 hrs by agar disk diffusion method. Summed up: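 Reference antifungal applied at 100 per 8 mm disc on Mueller-Hinton agar pre-inoculated with C. albicans; 37 °C incubation; inhibition zone diameter measured at 48 h.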
The subject of assay [20] is Candida albicans. Briefly: Antimicrobial activity against Candida albicans IFO 0583 after 48 hrs. Particulars: IFO 0583, 48 h. Summed up: as §4
Assay [21] concerns Escherichia coli. Briefly: Antimicrobial activity against Escherichia coli IFO 3301 after 24 hrs. Particulars: IFO 3301, 24 h. Summed up: as §2

In the case of `S=c1sc(C23CC4CC(CC(C4)C2)C3)nn1CN1CCN(c2ccccc2)CC1`, the “growth inhibition (GI)” value in [1], in [2], in assay [4], in assay [5] and in assay [6] was “inactive” each time. In [3], the GI was found to be 14 mm.

Regarding `S=c1sc(C23CC4CC(CC(C4)C2)C3)nn1Cc1ccc(Cl)cc1`, the “growth inhibition (GI)” value in [1], in [2], in assay [3], in assay [4], in assay [5] and in assay [6] was “inactive” each time.

As to `O=c1[nH]nc(C23CC4CC(CC(C4)C2)C3)s1`, the “growth inhibition (GI)” value in assay [1], in [2], in assay [3], in [4], in assay [5] and in assay [6] was “inactive” each time.

In the case of `S=c1sc(C23CC4CC(CC(C4)C2)C3)nn1Cc1ccccc1`, the “growth inhibition (GI)” value in assay [1], in [2], in [3], in [4], in [5] and in assay [6] was “inactive” throughout. Further, in [7], the inhibition in vivo at 20 mg/kg amounted to 1.12%. Moreover, the inhibition in vivo at 40 mg/kg in assay [8] came to 0.92%.

Turning to `O=[N+]([O-])c1ccc(Cn2nc(C34CC5CC(CC(C5)C3)C4)sc2=S)cc1`, the “growth inhibition (GI)” value in [1], in assay [2], in [3], in [4], in assay [5] and in [6] was “inactive” each time.

For the compound `O=C(O)Cn1nc(C23CC4CC(CC(C4)C2)C3)sc1=S`, the “growth inhibition (GI)” value in assay [1] and in assay [5] was “inactive” in each case. The inhibition in vivo at 20 mg/kg in [7] came out at 29.5%. Moreover, the GI was found to be 17 mm in assay [2], 22 mm in assay [3], 16 mm in [4] and 18 mm in assay [6]. In addition, the inhibition in vivo at 40 mg/kg in [8] was found to be 32.7%. Further, in assay [9] (IFO 3007, 24 h), the lowest concentration to inhibit growth (MIC) was 2 µg/mL (≈ 6.44 µM).

Regarding `Fc1ccc(Cn2nc(C34CC5CC(CC(C5)C3)C4)sc2=S)cc1`, the “growth inhibition (GI)” value in [1], in assay [3], in assay [4], in assay [5] and in assay [6] was “inactive” in each case. The GI in assay [2] was 14 mm.

As to `CC(C(=O)O)n1nc(C23CC4CC(CC(C4)C2)C3)sc1=S` (racemic), the “growth inhibition (GI)” value in assay [1], in [2] and in assay [5] was “inactive” throughout. The inhibition in vivo at 20 mg/kg in assay [7] amounted to 50.6%. The GI in assay [3] is 20 mm; in assay [4] it was 13 mm; in assay [6] it was 18 mm. Moreover, the inhibition in vivo at 40 mg/kg in assay [8] turned out to be 65.2%. In addition, in assay [9] (IFO 3007, 24 h), it took 4 µg/mL (≈ 12.3 µM) to inhibit growth (MIC).

On to `CN1CCN(Cn2nc(C34CC5CC(CC(C5)C3)C4)sc2=S)CC1`, for which the “growth inhibition (GI)” value in assay [1], in assay [2] and in assay [5] was “inactive” each time. The GI in assay [3] is 14 mm; in assay [4] it was 14 mm; in [6], 13 mm.

As to `S=C(Nc1ccccc1)Nc1nnc(C23CC4CC(CC(C4)C2)C3)s1`, the “growth inhibition (GI)” value in assay [1], in [2] and in assay [5] was “inactive” in each case. Moreover, the GI in assay [3] was found to be 14 mm; in assay [4] it was 15 mm; in [6], 13 mm.

For the compound `CC1(C)S[C@@H]2[C@H](NC(=O)[C@H](N)c3ccccc3)C(=O)N2[C@H]1C(=O)O` [AMPICILLIN], the GI came to 21 mm in assay [10]; 19 mm in assay [11]; 23 mm in assay [13]; 17 mm in [15]; 17 mm in assay [16]. Moreover, the minimum inhibitory concentration (MIC) in assay [12] (IFO 3232, 24 h) stood at 2 µg/mL (≈ 5.72 µM); in assay [14] (IFO 3448, 24 h), 2 µg/mL (≈ 5.72 µM); in assay [9] (IFO 3007, 24 h) it was 0.5 µg/mL (≈ 1.43 µM).

GENTAMICIN: the GI was 25 mM in [10]; 18 mM in assay [11]; 26 mM in assay [13]; 19 mM in assay [15]; 20 mM in assay [16]. In addition, the MIC turned out to be 2 µg/mL in [12], 1 µg/mL in assay [14], 2 µg/mL in assay [9] and 2 µg/mL in assay [17].

Consider `O=C(O)CCn1nc(C23CC4CC(CC(C4)C2)C3)sc1=S`, for which the “growth inhibition (GI)” value in assay [1], in assay [4] and in [5] was “inactive” in each case. In assay [7], the inhibition in vivo at 20 mg/kg came to 7.47%. Also, the figures for the GI in assay [2], in [3] and in [6] were 11 mm, 13 mm and 11 mm, respectively. Besides, the inhibition in vivo at 40 mg/kg in assay [8] stood at 36.8%.

`COc1ccc2c(c1)c(CC(=O)O)c(C)n2C(=O)c1ccc(Cl)cc1` [INDOMETHACIN]: the inhibition in vivo at 5 mg/kg in assay [18] came to 52.8%.

Turning to `Clc1ccccc1C(c1ccccc1)(c1ccccc1)n1ccnc1` [CLOTRIMAZOLE], in assay [19], the GI was found to be 21 mm. Further, inhibition of growth in assay [20] (MIC) required 2 µg/mL (≈ 5.8 µM).

For the compound `S=C(Nc1ccc(Cl)cc1)Nc1nnc(C23CC4CC(CC(C4)C2)C3)s1`, the “growth inhibition (GI)” value in assay [1], in [2] and in assay [5] was “inactive” in each case. Besides, the GI in assay [3] was found to be 20 mm; in assay [4], 12 mm; in [6], 15 mm. Also, the MIC in assay [9] (IFO 3007, 24 h) came to 2 µg/mL (≈ 4.94 µM).

Consider `Fc1ccc(NC(=S)Nc2nnc(C34CC5CC(CC(C5)C3)C4)s2)cc1`, for which the “growth inhibition (GI)” value in assay [1], in [2] and in assay [5] was “inactive” each time. The GI in assay [3] was 19 mm; in [4], 11 mm; in assay [6] it was 14 mm. In addition, the lowest concentration to inhibit growth in assay [9] (IFO 3007, 24 h) (MIC) was 4 µg/mL (≈ 10.3 µM).

On to `S=c1[nH]nc(C23CC4CC(CC(C4)C2)C3)s1`, for which the GI in assay [1] is 20 mm; in [3] it was 13 mm; in assay [5], 27 mm; in assay [6] it was 13 mm. Also, the “growth inhibition (GI)” value in assay [2] and in [4] was “inactive” each time. Moreover, the MIC in assay [14] (IFO 3448, 24 h) is 2 µg/mL (≈ 7.92 µM); in [21] it was 0.5 µg/mL (≈ 1.98 µM).

Consider `CCN1CCN(Cn2nc(C34CC5CC(CC(C5)C3)C4)sc2=S)CC1`, for which the “growth inhibition (GI)” value in assay [1], in assay [2], in [4] and in [5] was “inactive” each time. For the same compound, the inhibition in vivo at 20 mg/kg in assay [7] came to 11.3%. Also, the values for the GI in [3] and in assay [6] were 13 mm and 12 mm, respectively. Moreover, the inhibition in vivo at 40 mg/kg in assay [8] amounted to 10.6%.

As usually defined, the inhibition in vivo is the percentage by which the read-out fell short of the control. As a reminder, the MIC is the smallest concentration in the dilution series that meets the test's criterion for growth inhibition. Read a low MIC as inhibition by little substance.
